Assay results taken from publication PMC4410366 (Biochemistry, 2015).
Entries after “also recorded” stand apart in the source; their conditions may differ. Read-outs that look alike come from different tables or passages of the source.

Legend:
[1] = target: T1, recombinant murine iNOS (Mus musculus, UniProt P29477); assay: Irreversible inhibition kinetics; format: biochemical; settings: for Inactivation (irreversible inhibition) of iNOS: qualitative; for Ki: Kitz and Wilson
[2] = target: T2, iNOS heme cofactor (Mus musculus, UniProt P29477); assay: HPLC and LC/MS determination of heme and biliverdin after treatment of iNOS; format: biochemical, murine; settings: for Biliverdin formation: HPLC with UV or MS detection; for Heme loss: qualitative
Outline: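 After iNOS treatment with test compound, biliverdin is analysed by LC/MS with diode-array detection at 401 nm. Column is C18 reversed-phase, with water and acetonitrile each containing 0.1% TFA, at 1.0 mL/min. Solvent B rises linearly from 40% to 60% over 10 min, then returns to 40% within 2 min and holds 3 min.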

[3] = target: T1, recombinant murine iNOS; assay: Determination of substrate activity; format: biochemical; settings: up to 2 mM
Outline: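 Recombinant murine iNOS expressed in E. coli. NO output is read as oxyhemoglobin oxidised to metHb, by absorbance change at 401 nm over the first 60 s at 37 °C. The mix holds NADPH 100 µM, oxyHb 0.125 mg/mL and tetrahydrobiopterin 10 µM in 100 mM Hepes pH 7.4. Test compound is tested up to 2 mM. The reaction starts on adding enzyme.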

[4] = target: T1, recombinant murine iNOS; assay: HPLC / LC/MS of amino acid metabolites from inactivation mixtures; format: biochemical; settings: OPA/MCE derivatization HPLC
Outline: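 E. coli-expressed murine iNOS is incubated with test compound (2 mM stock), NADPH (39 mM stock), H4B (8 mM stock), catalase and glycerol in Hepes 100 mM pH 7.4 for 3 h at 37 °C. Aliquots are derivatised with o-phthalaldehyde/2-mercaptoethanol (20:1 v/v). Separation is C18 reversed-phase HPLC, 50 mM sodium acetate pH 5.9 to 80% methanol gradient, 1.0 mL/min, detection at 340 nm.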

[5] = target: iNOS dimer (Mus musculus, UniProt P29477); assay: LT-PAGE assay of iNOS dimer/monomer after inactivation; format: biochemical, murine; settings: native iNOS control 65 ± 5
[6] = tested on: NOS; settings: cited from earlier work
[7] = target: T1, recombinant murine iNOS; settings: cited from earlier work
[8] = target: T1, recombinant murine iNOS; assay: Hemoglobin assay for iNOS activity; format: biochemical; settings: different concentrations of inhibitor and L-arginine
[9] = target: T2, iNOS heme cofactor; settings: LC-electrospray MS and HPLC; cited from earlier work

T1 sequence (P29477 whole entry): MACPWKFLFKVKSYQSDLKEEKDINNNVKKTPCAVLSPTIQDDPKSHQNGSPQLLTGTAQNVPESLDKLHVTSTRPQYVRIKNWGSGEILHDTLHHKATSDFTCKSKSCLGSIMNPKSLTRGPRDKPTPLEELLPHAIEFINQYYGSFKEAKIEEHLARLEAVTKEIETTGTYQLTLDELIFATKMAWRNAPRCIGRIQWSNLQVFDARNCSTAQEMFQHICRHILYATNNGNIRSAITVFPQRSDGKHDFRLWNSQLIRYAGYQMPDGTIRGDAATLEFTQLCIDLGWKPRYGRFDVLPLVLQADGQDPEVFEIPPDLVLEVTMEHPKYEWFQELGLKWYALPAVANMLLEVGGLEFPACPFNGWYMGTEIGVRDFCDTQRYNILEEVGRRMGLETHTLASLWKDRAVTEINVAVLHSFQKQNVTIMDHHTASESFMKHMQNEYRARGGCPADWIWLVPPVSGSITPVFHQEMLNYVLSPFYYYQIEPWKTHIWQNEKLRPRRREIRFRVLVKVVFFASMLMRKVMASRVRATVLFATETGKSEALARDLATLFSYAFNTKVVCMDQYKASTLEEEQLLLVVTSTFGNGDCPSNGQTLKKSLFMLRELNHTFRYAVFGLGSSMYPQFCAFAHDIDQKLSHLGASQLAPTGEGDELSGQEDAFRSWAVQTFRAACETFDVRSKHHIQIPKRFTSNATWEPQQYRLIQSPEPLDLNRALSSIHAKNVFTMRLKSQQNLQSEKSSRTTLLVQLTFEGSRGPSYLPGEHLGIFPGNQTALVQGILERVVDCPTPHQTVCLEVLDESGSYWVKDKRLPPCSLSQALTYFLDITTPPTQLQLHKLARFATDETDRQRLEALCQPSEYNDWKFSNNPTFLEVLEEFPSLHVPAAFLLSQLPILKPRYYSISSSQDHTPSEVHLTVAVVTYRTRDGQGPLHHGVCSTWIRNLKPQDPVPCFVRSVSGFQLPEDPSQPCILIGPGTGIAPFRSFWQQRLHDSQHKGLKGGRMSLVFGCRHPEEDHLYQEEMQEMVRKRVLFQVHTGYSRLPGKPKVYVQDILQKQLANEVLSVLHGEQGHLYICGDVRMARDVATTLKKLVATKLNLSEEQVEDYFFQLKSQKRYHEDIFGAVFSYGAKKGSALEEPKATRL

SMILES: [2H]C([2H])([2H])C([2H])([2H])C(=N)NCCC[C@H](N)C(=O)O [Compound 26, (S)-2-amino-5-(propanimidamido-2,2,3,3,3-d5)pentanoic acid]
- kinact [1]: 0.073 min⁻¹
- kinact/KI [1]: 4.42 M⁻¹ s⁻¹
- H/D ratio of KI ([1]; 8 versus 26): 0.884 ± 0.068
- Inactivation (irreversible inhibition) of iNOS [1]: inactivated iNOS

SMILES: CCCC(=N)NCCC[C@H](N)C(=O)O [Compound 9]
- Heme lost by incubation with iNOS [2]: < 5%
- Biliverdin formation [2]: No apparent heme loss or biliverdin formation; also recorded: no biliverdin could be detected
- Heme loss [2]: No apparent heme loss
- Substrate activity (NO generation / products) [3]: no nitric oxide was formed
- Metabolites from inactivation of iNOS [4]: none was detected
- kinact/KI ([1]; iNOS inactivation): 3.3 ± 0.16 M⁻¹ s⁻¹
- kinact ([1]; iNOS inactivation, 37 °C): 0.131 ± 0.0095 min⁻¹
- Ki ([1]; iNOS inactivation): 674 ± 80 µM
- Inactivation (irreversible inhibition) of iNOS [1]: inactivators; also recorded: irreversible inhibitors; also recorded: weak irreversible inhibition
- % iNOS Dimer remaining after inactivation [5]: 47 ± 5%

SMILES: CN=C(NC)NCCCC(N)C(=O)O (stereo not shown) [Compound 6b, N^ω,N’^ω-dimethylarginine]
- NOS inhibition [6]: inactive

SMILES: N=CNCCC[C@H](N)C(=O)O [Compound 7]
- Substrate activity (NO generation / products) [3]: does not act as a substrate
- Inactivation (irreversible inhibition) of iNOS [1]: does not act as a substrate or as an inactivator; also recorded: did not inactivate iNOS

SMILES: CCC(=N)NCCC[C@H](N)C(=O)O [Compound 8]
- Heme lost by incubation with iNOS [2]: < 5%
- Biliverdin formation [2]: No apparent heme loss or biliverdin formation; also recorded: no biliverdin could be detected
- Heme loss [2]: No apparent heme loss
- Substrate activity (NO generation / products) [3]: no nitric oxide was formed
- Metabolites from inactivation of iNOS [4]: none was detected; also recorded: no 22 was observed
- kinact/KI ([1]; iNOS inactivation): 5.17 ± 0.467 M⁻¹ s⁻¹
- kinact ([1]; iNOS inactivation, 37 °C): 0.0743 ± 0.0073 min⁻¹
- Ki ([1]; iNOS inactivation): 243 ± 31.4 µM
- Inactivation (irreversible inhibition) of iNOS [1]: inactivators; also recorded: irreversible inhibitors; also recorded: weak irreversible inhibition; also recorded: time-, concentration-, and NADPH-dependent inhibitor
- % iNOS Dimer remaining after inactivation [5]: 46 ± 2%

SMILES: CC(C)C(=N)NCCC[C@H](N)C(=O)O [Compound 10]
- Inactivation (irreversible inhibition) of iNOS [1]: No inactivation was observed

SMILES: CN=C(NC)NCCCC(N)C(=O)O (stereo not shown) [Compound 6a, N^ω, N^ωω-dimethylarginine]
- NOS inhibition [6]: endogenous NOS inhibitor

SMILES: CC(=N)NCCC[C@H](N)C(=O)O [Compound 4, N^5-(1-iminoethyl)-L-ornithine]
- Inactivation of iNOS [7]: time-, concentration-, and NADPH-dependent iNOS inactivator
- Inhibition type [8]: competitive
- Conversion of active site heme in iNOS to biliverdin [9]: convert the active site heme in iNOS to biliverdin IXα
- % iNOS Dimer remaining after inactivation [5]: 51 ± 4%

SMILES: CC(=N)NCc1cccc(CN)c1 [Compound 1400W, N-(3-(aminomethyl)benzyl)acetamidine]
- Conversion of active site heme in iNOS to biliverdin [9]: convert the active site heme in iNOS to biliverdin IXα
